Consider 167 variants from the RNAGym collection of RNA variant scans (doi:10.1126/science.aae0568).

Fewer inactive variants are shown than the library holds.

B1: tRNA (parent)
chain: GUUCCGUUGGCGUAAUGGUAACGCGUCUCCCUCCUAAGGAGAAGACUGCGGGUUCGAGUCCCGUACGGAACG

In the data set the parent is B1. The data set can be described thus: yeast fitness relative to wild type (ratio to wild type); higher = fitter; tRNA-Arg(CCU), competitive growth, 37 C, YPD. The method in brief: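 Gene amplicons from the start population and from each of six end populations were read by 100-nucleotide paired-end sequencing. Those end populations came from pooled Saccharomyces cerevisiae strains carrying tRNA-Arg(CCU) gene variants at the native locus, competed in YPD at 37°C for 24 hours. Fitness relative to wild type was worked out from changes in genotype frequencies. Genotypes needed ≥ 100 starting reads, and estimates < 0.5 were set to 0.5.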
U7G C60U G63C: the yeast fitness turned out to be 0.585. For A20U A37U U59C, the yeast fitness was determined as 0.675. Under U28C G52A C61U A70C stands 0.549; under A15C C31G G58A U59A A65U, not above 0.5; under C5U A45C G56C, 0.572. On to G10A C11A C22U C34G A43C G48C, for which the yeast fitness is 0.585.

Turning to U2C C31A G38C G50A, the yeast fitness stood at 0.604. Under U26A C29G A43G A45U stands not above 0.5; under A45G A70U, 0.913. Consider U28A C29G G51A G56A G67C, for which the yeast fitness was 0.585. Regarding C5G A15U C46U A70G, the yeast fitness was not above 0.5.

As to G17A C31A U32A, the yeast fitness is 0.62. On to U3C G25C G48A, for which the yeast fitness is 0.598. For G6C C11A C66G the value was 0.592; for G9A C31U A40G G52C A65G A69G, not above 0.5; for U7G G68C, 0.895. For C30U G39C C60U the value was not above 0.5; for C22G G23A C30G A65C, 0.535; for C30U G48C A65G, 0.606. Take G17C C30G A57C C61G: the yeast fitness turned out to be 0.613. For C22G C30G G50A A57U the value was not above 0.5; for U3C A15C, 0.695. For C27U U28A U32A C34U A36C the value was 0.554; for C22G G39C G50C, not above 0.5.

For G12A A43U A45C G50C C60U, the yeast fitness is not above 0.5. For A20G C31U A42U C46U U59G A65U, the yeast fitness is not above 0.5. For the variant G9C A42G, the yeast fitness came out at 0.673. For C33G A42C C66G A70G the value was not above 0.5. On to C4U U16A A65C, for which the yeast fitness is 0.612. Under C4U U32A A69U stands 0.601; under U2C C29U A37G C66U, 0.578; under G44C G50A A69U, 0.63. With C4U G25C C34U A65U, the yeast fitness was not above 0.5.

For the variant C5U A14C C29U C46A, the yeast fitness was not above 0.5. Take G17A C22A U35C A45C C46U: the yeast fitness came out at 0.537. For U16C C22U C24U C29U C49U C60U the value was not above 0.5; for A14C A20G C22U C49G G56C, not above 0.5; for A37C A43U A69U, 0.738. For U26A G39A G41C U54C the value was not above 0.5. For U2G A45U C46G A69C the value was 0.537; for U19A C24G G38A G58C C60U C62U C66U, not above 0.5. On to C29G U35A A36C G68A, for which the yeast fitness is not above 0.5. Take A14C U28C: the yeast fitness amounted to 0.606. Turning to U3A C29A, the yeast fitness is 0.653. As for U8C A42U C62A C66U, the yeast fitness is not above 0.5. Under C5U G18C U26G stands not above 0.5; under A40C C49A, 0.668. Take G18A C22G C27G C49U G58A: the yeast fitness was 0.608. Under C5G U13C U35C stands not above 0.5; under A20U C34A G38A U59A, not above 0.5; under G6A C31G C34U C46U G56A, not above 0.5.

Take U26A C60A: the yeast fitness was determined as 0.787. Take G50A A70C: the yeast fitness came out at 0.823. For U16A C29G C30U A40U, the yeast fitness was not above 0.5. Consider U8G C24G G41A A69U, for which the yeast fitness was not above 0.5. For C11G C29U C66A the value was not above 0.5; for C4G A45G, 0.826.

On to G52A U59A C61A, for which the yeast fitness is not above 0.5. Under U8A G23C G51C C62G stands 0.727; under C4A C31A C33U, not above 0.5; under A20G C27A A40G C46G C62G, not above 0.5. As for G9A C24U A40U A57C, the yeast fitness is not above 0.5. For G17A C33G A40U G51C the value was not above 0.5; for U13C A20C A21C C46G, not above 0.5.

With U54G U59C A69U, the yeast fitness was not above 0.5. For A15G C33U A45U C62A the value was not above 0.5; for C49U G51A A69U, 0.573; for G10A C29G C33U, not above 0.5. Under A42G U54A U59A stands 0.541; under G38C A40C, 1.02.

In the case of A21C C62A, the yeast fitness came to 0.788. In the case of A21G A42G, the yeast fitness stood at 0.714.

Turning to U8C U16C C24U U28C U47A C55U, the yeast fitness was not above 0.5. Under C4U C27G C33U A57G stands not above 0.5; under A20U C60G, 0.691. Consider U8A U59C, for which the yeast fitness is 0.748. Turning to U3A C11U A20G, the yeast fitness turned out to be 0.654. Under G10C A21G C55G A57G C60A stands not above 0.5. Under U8G G17A A20C C22G C29G C34G G68A stands 0.606; under C61U G67A, 0.649. Consider C27G C30U C31A C33G C49U G58C, for which the yeast fitness was not above 0.5. On to G6A U54C A57U G58A A65U, for which the yeast fitness is not above 0.5. Regarding C5G C22U U26G U32A U35A A69C, the yeast fitness was not above 0.5. On to U7C C11U G39C A45U C61U, for which the yeast fitness is not above 0.5. As to U3A A20U A45U G58C G67C, the yeast fitness was not above 0.5. Consider A15U G52C, for which the yeast fitness was not above 0.5. For C27U C29U A57C the value was not above 0.5; for C22G C31U C49U, 0.989. For C24A C33A C46U C60G the value was not above 0.5; for A15C C27G G39C U47A, 0.689. Under U13C A69U stands 1.07; under C29G C49G G68C, not above 0.5; under G51A U53A, 0.534.

On to A36U A45C C49G, for which the yeast fitness was 0.704. In the case of C5U C22U C30G A57U C66U A70U, the yeast fitness was not above 0.5. For C5U C34A G56A the value was not above 0.5; for C5U U32C C49G G68C, 0.593; for C4A C30G G50A, not above 0.5. Under A15C A57G stands 0.812; under C4G U26G, 0.856; under C4A U13G U32G C55U G63C, not above 0.5. Under A20U C31U G38C stands 0.553. As to G6C U13C C24A C27G A36U, the yeast fitness is not above 0.5. U8C C27U: the yeast fitness is 0.792. Consider G12C G39C G68C, for which the yeast fitness was not above 0.5. For C4U A21U C55U the value was not above 0.5; for A42U G48C C61A, 0.643. Under C4G A21G C34G stands not above 0.5; under C5G C11A A14G G25C C29G G56C A57C, not above 0.5.

Take C22G A42C A70U: the yeast fitness was 0.671. For the variant U3G U7A G9A, the yeast fitness is not above 0.5. For G9A A20U the value was 0.829; for C27A G41C, 1.18.

Take U32G C46U A69U: the yeast fitness was 0.602. For U2G C11U A40U C49A, the yeast fitness came out at 0.523. C22A C30U A42C A57U G67A A70U: the yeast fitness is not above 0.5. In the case of A15U U47A G63A, the yeast fitness was not above 0.5.

As to G6A G67U, the yeast fitness turned out to be 0.814. Regarding U3C C31U C46A, the yeast fitness was found to be 0.79.

Turning to U2A G23C C27U C31G A42C C61U, the yeast fitness was not above 0.5. Under G12A C46U C62U stands 0.732; under C5G A14U G68C, not above 0.5. As for G12A G63C, the yeast fitness amounted to 0.704. Turning to C29U A45C U54A C55A, the yeast fitness is not above 0.5. C11U G25A: the yeast fitness was determined as 0.867. Under G12C C27G A37G stands not above 0.5; under C22U C30U A37G G48C C55G, not above 0.5.

As for A14U A21U C29G C46U, the yeast fitness is not above 0.5.

A21G A36G A65C: the yeast fitness turned out to be 0.664. Turning to U13G U28G C61U, the yeast fitness is 0.523. Under C4G U8G G9A C11U C34G C49U stands not above 0.5; under G12A A15C C62U C66G, not above 0.5. For A42G C49U U59C C61U the value was not above 0.5. Under C11A A21G C34G G38C C62G A69C stands not above 0.5; under A21G C22G C49U G51A, 0.603. As to G12A C49U G58A, the yeast fitness is 0.7.

In the case of C11U U53A C62A, the yeast fitness is not above 0.5.

In the case of A14U G17A C22U C62A, the yeast fitness is not above 0.5. With U28C A57G, the yeast fitness came out at 0.896. C4G U19G A69U: the yeast fitness is not above 0.5. For C27G U54C A69G the value was 0.625; for G6C G41A A43G C60U A70C, not above 0.5; for C31G A40G A45C U53A, not above 0.5. In the case of C29A C30U C33G C46U, the yeast fitness was not above 0.5. Turning to U8C C46A G50C, the yeast fitness amounted to 0.567. C62U A65U: the yeast fitness stood at 0.93. For A20U C22G A40G A70U the value was not above 0.5; for C29A U47C, 0.713; for G23C C61U C66G A70U, 0.562. For U19G A20C U26C G41A G63A C66U the value was not above 0.5; for C5G A21C G51A G58A, not above 0.5.

As for G25A G51C, the yeast fitness was 0.575. Turning to C4A C46A G67A, the yeast fitness was 0.73. For U7G A21U C30U A40C the value was not above 0.5; for C11U A15U G52A C61G, not above 0.5. For U3G C60A C66U the value was not above 0.5. As to G6A A14U C55A, the yeast fitness was found to be 0.552. On to C31G G44C U53C A65U A70G, for which the yeast fitness is not above 0.5. For U7A G41A the value was 0.634. For C5U G41A G52C the value was not above 0.5; for C30U C34G, 0.715. Under U3C A37U stands 0.806; under G10A G17C A69U, not above 0.5.

Turning to G10C G51C, the yeast fitness came out at 0.535.

For G12C U54C, the yeast fitness was determined as 0.702. Under U32G G56A G63C stands not above 0.5; under U53G A57G C62U, 0.62.
